In ChEMBL document CHEMBL1157144, “Novel 16-membered macrolides modified at C-12 and C-13 positions of midecamycin A1 and miokamycin. Part 1: Synthesis and evaluation of 12,13-carbamate and 12-arylalkylamino-13-hydroxy analogues” (2008):
≈ marks a conversion by molar mass, not a printed value.

Experiments:
Format in all cases: functional
Staphylococcus aureus [1] = test: Antibacterial activity against ermC-inducible resistant Staphylococcus aureus after 20 hrs by agar dilution method
Summary of the method: (§1)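 Agar dilution MIC. The inoculum came from a seed culture in Sensitivity test broth. A 5 µl portion of a cell suspension of about 10^6 CFU/ml was inoculated onto Sensitivity disk agar supplemented with 5% horse blood. Plates were incubated at 37 °C for 20 h, then MIC was read.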

Haemophilus influenzae [2] = test: Antibacterial activity against standard Haemophilus influenzae after 20 hrs by agar dilution method
Summary of the method: (§2)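 MIC by agar dilution. Strains grown on blood agar plates for seed culture. About 5 µl of a suspension of roughly 10^6 CFU/ml spotted onto Sensitivity disk agar with 5% horse blood. Plates incubated at 37 °C for 20 h, then MIC read.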

Staphylococcus aureus [3] = test: Antibacterial activity against ermA-constitutive resistant Staphylococcus aureus after 20 hrs by agar dilution method; summary of the method: as §1
Streptococcus pyogenes [4] = test: Antibacterial activity against ermB-constitutive resistant Streptococcus pyogenes after 20 hrs by agar dilution method
Summary of the method: (§3)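 Agar dilution MIC. Streptococcal strains were pre-cultured on blood agar plates. A 5 µl portion of a cell suspension of about 10^6 CFU/ml was inoculated onto Sensitivity disk agar supplemented with 5% horse blood. Plates were incubated at 37 °C for 20 h, then MIC was read.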

Haemophilus influenzae [5] = test: Antibacterial activity against susceptible Haemophilus influenzae after 20 hrs by agar dilution method; summary of the method: as §2
Streptococcus pneumoniae [6] = test: Antibacterial activity against susceptible Streptococcus pneumoniae after 20 hrs by agar dilution method; summary of the method: as §2
Streptococcus pyogenes [7] = test: Antibacterial activity against standard Streptococcus pyogenes after 20 hrs by agar dilution method; summary of the method: as §2
Streptococcus pneumoniae [8] = test: Antibacterial activity against ermB-inducible resistant Streptococcus pneumoniae after 20 hrs by agar dilution method; summary of the method: as §3
Streptococcus pneumoniae [9] = test: Antibacterial activity against ermB-constitutive resistant Streptococcus pneumoniae after 20 hrs by agar dilution method; summary of the method: as §3
Streptococcus pneumoniae [10] = test: Antibacterial activity against mefE efflux-resistant Streptococcus pneumoniae after 20 hrs by agar dilution method; summary of the method: as §3
Streptococcus pyogenes [11] = test: Antibacterial activity against mefE efflux-resistant Streptococcus pyogenes after 20 hrs by agar dilution method; summary of the method: as §3
Moraxella catarrhalis = test: Antibacterial activity against standard Moraxella catarrhalis after 20 hrs by agar dilution method; summary of the method: as §2
Staphylococcus aureus [12] = test: Antibacterial activity against ermB-inducible resistant Staphylococcus aureus after 20 hrs by agar dilution method; summary of the method: as §1
Staphylococcus aureus [13] = test: Antibacterial activity against standard Staphylococcus aureus after 20 hrs by agar dilution method; summary of the method: as §1
Staphylococcus aureus [14] = test: Antibacterial activity against susceptible Staphylococcus aureus after 20 hrs by agar dilution method; summary of the method: as §1

Row | Structure (SMILES) | MIC (Staphylococcus aureus [1]) [µg/mL] | MIC (Haemophilus influenzae [2]) [µg/mL] | MIC (Staphylococcus aureus [3]) [µg/mL] | MIC (Streptococcus pyogenes [4]) [µg/mL] | MIC (Haemophilus influenzae [5]) [µg/mL] | MIC (Streptococcus pneumoniae [6]) [µg/mL] | MIC (Streptococcus pyogenes [7]) [µg/mL] | MIC (Streptococcus pneumoniae [8]) [µg/mL] | MIC (Streptococcus pneumoniae [9]) [µg/mL] | MIC (Streptococcus pneumoniae [10]) [µg/mL] | MIC (Streptococcus pyogenes [11]) [µg/mL] | MIC (Moraxella catarrhalis) [µg/mL] | MIC (Staphylococcus aureus [12]) [µg/mL] | MIC (Staphylococcus aureus [13]) [µg/mL] | MIC (Staphylococcus aureus [14]) [µg/mL]
1 | CCC(=O)O[C@@H]1CC(=O)O[C@H](C)C[C@H](O)[C@H](N(C)CCCc2ccccc2)/C=C/[C@H](OC(C)=O)[C@H](C)C[C@H](CC=O)[C@H](O[C@@H]2O[C@H](C)[C@@H](O[C@H]3C[C@@](C)(OC(C)=O)[C@@H](OC(=O)CC)[C@H](C)O3)[C@H](N(C)C)[C@H]2O)[C@H]1OC | 0.39 (≈ 0.367 µM) | 3.13 (≈ 2.94 µM) | > 100 | 50 (≈ 47 µM) | 25 (≈ 23.5 µM) | 0.05 (≈ 0.047 µM) | 0.05 (≈ 0.047 µM) | 1.56 (≈ 1.47 µM) | > 100 | 0.1 (≈ 0.094 µM) | 0.1 (≈ 0.094 µM) | 0.39 (≈ 0.367 µM) | 0.2 (≈ 0.188 µM) | 0.39 (≈ 0.367 µM) | 0.39 (≈ 0.367 µM)
2 | CCC(=O)O[C@@H]1CC(=O)O[C@H](C)C[C@H](O)[C@H](N(C)CCCc2cnc3ccccc3c2)/C=C/[C@H](OC(C)=O)[C@H](C)C[C@H](CC=O)[C@H](O[C@@H]2O[C@H](C)[C@@H](O[C@H]3C[C@@](C)(O)[C@@H](OC(=O)CC)[C@H](C)O3)[C@H](N(C)C)[C@H]2O)[C@H]1OC | 0.39 (≈ 0.364 µM) | 3.13 (≈ 2.92 µM) | > 100 | > 100 | 25 (≈ 23.3 µM) | 0.05 (≈ 0.0466 µM) | 0.1 (≈ 0.0933 µM) | 12.5 (≈ 11.7 µM) | > 100 | 0.1 (≈ 0.0933 µM) | 0.2 (≈ 0.187 µM) | 0.78 (≈ 0.727 µM) | 0.2 (≈ 0.187 µM) | 0.39 (≈ 0.364 µM) | 0.39 (≈ 0.364 µM)
3 | CCC(=O)O[C@@H]1CC(=O)O[C@H](C)C[C@H](O)[C@H](N(C)CCCn2cnc(-c3cccnc3)c2)/C=C/[C@H](OC(C)=O)[C@H](C)C[C@H](CC=O)[C@H](O[C@@H]2O[C@H](C)[C@@H](O[C@H]3C[C@@](C)(O)[C@@H](OC(=O)CC)[C@H](C)O3)[C@H](N(C)C)[C@H]2O)[C@H]1OC | 0.39 (≈ 0.358 µM) | 1.56 (≈ 1.43 µM) | > 100 | > 100 | 25 (≈ 23 µM) | 0.06 (≈ 0.0551 µM) | 0.1 (≈ 0.0919 µM) | 100 (≈ 91.9 µM) | > 100 | 0.1 (≈ 0.0919 µM) | 0.2 (≈ 0.184 µM) | 1.56 (≈ 1.43 µM) | 0.39 (≈ 0.358 µM) | 0.39 (≈ 0.358 µM) | 0.2 (≈ 0.184 µM)
4 | CCC(=O)O[C@@H]1CC(=O)O[C@H](C)C/C=C/C=C/[C@H](OC(C)=O)[C@H](C)C[C@H](CC=O)[C@H](O[C@@H]2O[C@H](C)[C@@H](O[C@H]3C[C@@](C)(OC(C)=O)[C@@H](OC(=O)CC)[C@H](C)O3)[C@H](N(C)C)[C@H]2O)[C@H]1OC [MIOCAMYCIN] | 0.78 (≈ 0.869 µM) | 3.13 (≈ 3.49 µM) | > 100 | > 100 | 25 (≈ 27.8 µM) | 0.1 (≈ 0.111 µM) | 0.1 (≈ 0.111 µM) | 6.25 (≈ 6.96 µM) | > 100 | 0.2 (≈ 0.223 µM) | 0.2 (≈ 0.223 µM) | 0.78 (≈ 0.869 µM) | 1.56 (≈ 1.74 µM) | 0.2 (≈ 0.223 µM) | 0.78 (≈ 0.869 µM)
5 | CCC(=O)O[C@@H]1CC(=O)O[C@H](C)C[C@H](O)[C@H](N(C)CCCc2ccnc3ccccc23)/C=C/[C@H](OC(C)=O)[C@H](C)C[C@H](CC=O)[C@H](O[C@@H]2O[C@H](C)[C@@H](O)[C@H](N(C)C)[C@H]2O)[C@H]1OC | 0.39 (≈ 0.447 µM) | 0.39 (≈ 0.447 µM) | > 50 | > 50 | 1.56 (≈ 1.79 µM) | 0.025 (≈ 0.0287 µM) | 0.1 (≈ 0.115 µM) | 12.5 (≈ 14.3 µM) | > 50 | 0.1 (≈ 0.115 µM) | 1.56 (≈ 1.79 µM) | 0.05 (≈ 0.0573 µM) | 0.39 (≈ 0.447 µM) | 0.2 (≈ 0.229 µM) | 0.39 (≈ 0.447 µM)
6 | CCC(=O)O[C@@H]1CC(=O)O[C@H](C)C[C@H](O)[C@H](N(C)CCCCCCc2ccccc2)/C=C/[C@H](OC(C)=O)[C@H](C)C[C@H](CC=O)[C@H](O[C@@H]2O[C@H](C)[C@@H](O[C@H]3C[C@@](C)(O)[C@@H](OC(=O)CC)[C@H](C)O3)[C@H](N(C)C)[C@H]2O)[C@H]1OC | 0.39 (≈ 0.367 µM) | 6.25 (≈ 5.88 µM) | 100 (≈ 94 µM) | 25 (≈ 23.5 µM) | 25 (≈ 23.5 µM) | 0.1 (≈ 0.094 µM) | 0.2 (≈ 0.188 µM) | 6.25 (≈ 5.88 µM) | 50 (≈ 47 µM) | 0.2 (≈ 0.188 µM) | 0.2 (≈ 0.188 µM) | 0.78 (≈ 0.734 µM) | 0.2 (≈ 0.188 µM) | 0.39 (≈ 0.367 µM) | 0.39 (≈ 0.367 µM)
